Assay outcomes deposited in PubChem BioAssay by several laboratories.
Only some compounds are listed: those with a hit (about 2% of all), similar ones and a draw of the others.
PPC-1+TRAIL kill = PPC-1 cancer cell killing with TRAIL present. PPC-1 cells + TRAIL, ATPLite viability luminescence. cell killing (% activity), % at 4 µM or 5 µM. 0.41% of 220,000 active;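 active = cell killing above 50% in the first pass at 4 µM, then a duplicate retest at 5 µM averaging 50% or more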;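 note: plate controls were cells with TRAIL plus DMSO for no effect and medium-only wells lacking cells for full effect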
FLuc stim CS = affects firefly luciferase, flagging false hits in luciferase stimulation screens; AID 1027; ATPlite luciferase biochemical, luminescence, 10 min; 0 = ATP-free wells, 1 = DMSO control; activation factor at 10 µM; 200,000 tested, under 10 active; P08659;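 active = luciferase activation factor, scaled between plate controls, of at least 2 with compound at 10 µM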
Target sequence (P08659 whole entry, looked up): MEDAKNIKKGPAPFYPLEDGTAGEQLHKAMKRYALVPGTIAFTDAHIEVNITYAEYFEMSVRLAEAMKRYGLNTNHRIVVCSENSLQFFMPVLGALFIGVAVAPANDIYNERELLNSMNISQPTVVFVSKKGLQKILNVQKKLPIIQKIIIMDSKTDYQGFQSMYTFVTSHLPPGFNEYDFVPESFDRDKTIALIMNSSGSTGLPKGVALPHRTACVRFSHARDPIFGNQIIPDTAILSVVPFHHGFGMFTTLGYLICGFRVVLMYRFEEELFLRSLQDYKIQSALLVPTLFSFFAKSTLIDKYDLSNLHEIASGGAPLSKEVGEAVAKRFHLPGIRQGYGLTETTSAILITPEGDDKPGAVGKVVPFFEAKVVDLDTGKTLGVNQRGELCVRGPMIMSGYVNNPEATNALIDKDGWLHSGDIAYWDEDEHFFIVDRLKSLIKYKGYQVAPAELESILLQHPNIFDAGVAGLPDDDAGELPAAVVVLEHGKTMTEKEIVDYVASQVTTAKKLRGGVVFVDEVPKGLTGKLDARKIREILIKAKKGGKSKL
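Material: Luciferase/luciferin reagent mix; Doses: test compounds dosed from 2 mM stocks in 100% DMSO; Schedule: 10 min incubation after luciferase reagent addition, room temperature; Measured by: luminescence from luciferase reaction; Read-out: luminescence gain marking luciferase activators.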
FLuc inhib CS = inhibits firefly luciferase, flagging false hits in luciferase inhibition screens; P08659; ATPLite firefly luciferase biochemical luminescence, 10 min; inhibition, % at 10 µM; 1.5% of 200,000 active; AID 1006;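 active = inhibition above about 50% when tested at 10 µM, limit read from the data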
HSP90 refold inh = inhibitors of HSP90 luciferase refolding in rabbit reticulocyte lysate | 0.91% of 290,000 active | AID 1789 | inhibition, % at 5.6 µM | luciferase refolding luminescence, 3 h;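 active = inhibition above the screen-wide mean plus 3 SD, computed separately per campaign, cut at about 16% in these data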;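 note: 0% = DMSO wells and 100% = 60 µM geldanamycin wells; inhibitors lower the luminescence because luciferase stays unfolded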
C8 TRAIL sens = caspase-8 TRAIL sensitization; NB7+C8 cells + TRAIL, ATPlite viability luminescence; inhibition (viability loss, TRAIL sensitization), % at 10 µM; 1% of 360,000 active;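 active = compounds causing at least 50% loss of cell viability in the single-dose screen, relative to plate controls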
The depositor's hits bear a star.

What do the screens show for `CC(=O)c1cccc(-c2ccnc3c2CC(C(=O)Nc2cccc(NS(C)(=O)=O)c2)O3)c1` (stereo not drawn)?
C8 TRAIL sens: 76.5*

How did CC(=O)c1cn(Cc2ccccc2)c(=O)n(Cc2ccc(F)cc2)c1=O do in these assays?
PPC-1+TRAIL kill: 24.7; FLuc stim CS: 0.2; FLuc inhib CS: 79.4*; HSP90 refold inh: 1.6; C8 TRAIL sens: -5.0

What do the screens show for `CCCc1cc(=O)[nH]c(SCC(=O)N2CCCc3ccccc32)n1`?
PPC-1+TRAIL kill: -2.6; FLuc stim CS: 0.3; FLuc inhib CS: 72.4*; HSP90 refold inh: 1.4; C8 TRAIL sens: 20.6

Results for CN(CC(=O)Nc1cccc(Cl)c1)S(=O)(=O)c1ccc2c(c1)n(C)c(=O)c(=O)n2C ?
HSP90 refold inh: -4.1; C8 TRAIL sens: -2.4

How did CC(C)CC(/C(O)=C(\C#N)c1nc2ccccc2[nH]1)N1C(=O)c2ccccc2C1=O (stereo not drawn) do in these assays?
PPC-1+TRAIL kill: 0.0; FLuc stim CS: 1; FLuc inhib CS: -3.9; HSP90 refold inh: 9.7; C8 TRAIL sens: 65.1*

How did CN(c1ccc(O)cc1)c1nc(-c2cccs2)cs1 do in these assays?
FLuc stim CS: 0.6; FLuc inhib CS: 36.5; HSP90 refold inh: 0.5; C8 TRAIL sens: 9.1

Results for CSc1nc(N)n2nc(-c3ccc(Cl)cc3)cc2n1 ?
PPC-1+TRAIL kill: 19.3; HSP90 refold inh: -2.3; C8 TRAIL sens: 44.9*

What do the screens show for `COc1ccc(OC)c2sc(N(CCCN(C)C)C(=O)CCS(=O)(=O)c3ccccc3)nc12`?
C8 TRAIL sens: 31.5

Results for Cn1nccc1C(=O)Nc1ccc2c(c1)OCCO2 ?
PPC-1+TRAIL kill: 14.0; FLuc stim CS: 0.6; FLuc inhib CS: 43.5; HSP90 refold inh: 6.3; C8 TRAIL sens: 16.2

Results for O=C1CC(=O)Nc2cc(S(=O)(=O)N3CCN(c4ccc([N+](=O)[O-])cc4)CC3)ccc2N1 ?
HSP90 refold inh: -1.6; C8 TRAIL sens: 10.2

Results for O=C(CN1C(=O)/C(=C/c2ccc(Cl)cc2)SC1=S)NC1C=CS(=O)(=O)C1 (stereo not drawn) ?
HSP90 refold inh: -2.9; C8 TRAIL sens: -8.2

What do the screens show for `O=C(N=Nc1c(O)[nH]c2ccccc12)c1ccco1`?
PPC-1+TRAIL kill: 32.4; FLuc stim CS: 0.2; FLuc inhib CS: 75.4*; HSP90 refold inh: 2.2; C8 TRAIL sens: 46.7

Results for O=C(N/N=C/c1cccnc1)c1ccc(NC(=O)c2cccc(Cl)c2)cc1 ?
HSP90 refold inh: -2.3; C8 TRAIL sens: -18.9

Results for CC1=CN2C(=N)/C(=C/c3ccc(Sc4ccc(C)cc4)o3)C(=O)N=C2S1 ?
PPC-1+TRAIL kill: 25.9; FLuc stim CS: 1; FLuc inhib CS: -3.2; HSP90 refold inh: -1.2; C8 TRAIL sens: 22.0

How did Cc1ccc(N2Cc3ccccc3C2=S)cc1 do in these assays?
PPC-1+TRAIL kill: 39.3; FLuc stim CS: 0.2; FLuc inhib CS: 76.5*; HSP90 refold inh: 6.9; C8 TRAIL sens: 35.3

How did CC1=C(/C=C/C(C)=C/C=C/C(C)=C/C(=O)Nc2ccc(O)cc2)C(C)(C)CCC1 do in these assays?
C8 TRAIL sens: 79.9*

How did O=C(NCc1cccnc1)c1csc([C@@H]2O[C@H](CO)[C@H](O)[C@H](O)[C@H]2O)n1 do in these assays?
C8 TRAIL sens: -7.1

How did C=C1CC(COc2cc(=O)oc3ccccc23)(c2ccccc2)OC1=O (stereo not drawn) do in these assays?
C8 TRAIL sens: 93.3*

Results for Cc1ccc(C2CC2c2n[nH]c(=S)n2-c2ccc(C)cc2)cc1 (stereo not drawn) ?
PPC-1+TRAIL kill: -2.9; FLuc stim CS: 1; FLuc inhib CS: -3.2; HSP90 refold inh: -5.3; C8 TRAIL sens: 4.4

Results for COc1ccc(Cc2nnc(N/N=C/c3ccc(Br)cc3)[nH]c2=O)cc1OC ?
PPC-1+TRAIL kill: -6.8; HSP90 refold inh: -0.5; C8 TRAIL sens: -4.1

Results for CCOc1ccc2nc(NC(=O)c3ccoc3C)sc2c1 ?
PPC-1+TRAIL kill: 30.1; FLuc stim CS: 0.4; FLuc inhib CS: 58.3*; HSP90 refold inh: 28.4*; C8 TRAIL sens: 45.6

How did Cc1ccc(Nc2nc(CSc3nnc(-c4ccc(F)cc4)n3C)cs2)cc1 do in these assays?
PPC-1+TRAIL kill: 33.4; FLuc stim CS: 0.2; FLuc inhib CS: 83.5*; HSP90 refold inh: 5.7; C8 TRAIL sens: 34.8

What do the screens show for `CC(=O)Nc1sc2c(c1-c1nc3ccccc3s1)CN(C(C)C)CC2`?
C8 TRAIL sens: 53.6*

How did CC(=O)N1CCN(c2ccc(NCc3ccc(C)s3)cc2)CC1 do in these assays?
PPC-1+TRAIL kill: 10.5; FLuc stim CS: 1; FLuc inhib CS: 2.1; HSP90 refold inh: -0.9; C8 TRAIL sens: 4.2

Results for Cc1ccc([C@H]2C(C(=O)O)=CC[C@@H](c3ccc4c(c3)OCO4)N2S(=O)(=O)c2ccc(C)cc2)cc1 ?
C8 TRAIL sens: -9.0

What do the screens show for `O=C(c1ccc(NC(=O)C2(c3ccccc3)CCCC2)cc1)N1CCOCC1`?
PPC-1+TRAIL kill: 2.4; HSP90 refold inh: 2.4; C8 TRAIL sens: -6.2

What do the screens show for `O=C(Nc1ccccc1)Nc1ccc2ocnc2c1`?
PPC-1+TRAIL kill: 31.7; FLuc stim CS: 0.4; FLuc inhib CS: 60.9*; HSP90 refold inh: -1.6; C8 TRAIL sens: 24.7

Results for Cc1c(C)c2c(OCC(=O)N3CCC(C(=O)O)CC3)cc3c(c2oc1=O)CCC(C)(C)O3 ?
HSP90 refold inh: -5.5; C8 TRAIL sens: -15.4

Results for CCN(CC)c1ccc(/C=N/Nc2nc(C)cc(=O)[nH]2)c(O)c1 ?
PPC-1+TRAIL kill: 57.7*; FLuc stim CS: 0.7; FLuc inhib CS: 25.2; HSP90 refold inh: -2.6; C8 TRAIL sens: 49.4

How did O=C(O)c1ccccc1N/N=C\c1ccnc2ccccc12 do in these assays?
PPC-1+TRAIL kill: 44.3; FLuc stim CS: 0.1; FLuc inhib CS: 89.4*; HSP90 refold inh: 3.7; C8 TRAIL sens: 64.9*

Results for CS(=O)(=O)Nc1cccc(NC(=O)C2Cc3c(-c4ccco4)ccnc3O2)c1 (stereo not drawn) ?
C8 TRAIL sens: 53.2*

Results for CC(C)c1ccc2nc(NC(=O)C3CC3)sc2c1 ?
HSP90 refold inh: -3.3; C8 TRAIL sens: 13.8

How did O=C(Nc1cccc(-c2ccc(N3CCOCC3)nn2)c1)c1ccc(F)cc1F do in these assays?
C8 TRAIL sens: 51.2*

Results for O=C(COC(=O)c1ccc(Cl)c([N+](=O)[O-])c1)NC1CCCC1 ?
HSP90 refold inh: 2.2; C8 TRAIL sens: 1.3

What do the screens show for `Cc1ccc(C2CN=NC23CCc2ccccc2C3=O)cc1` (stereo not drawn)?
PPC-1+TRAIL kill: 4.5; FLuc stim CS: 0.9; FLuc inhib CS: 5.0; HSP90 refold inh: 16.8*; C8 TRAIL sens: 16.1
